Measured values gathered from unrelated publications.
Compare with care: the assays were run in different laboratories.
Target: RAC-beta serine/threonine-protein kinase (AKT2, Homo sapiens, UniProt P31751)

N#CC1(c2ccccn2)CCN(Cc2cc(C(=O)O)c(=O)n3ccccc23)CC1  remaining binding (cell-free assay, competition with immobilised ligand; 1 µM): 73%
COc1cc(Nc2ncc(F)c(Nc3ccc4c(n3)NC(=O)C(C)(C)O4)n2)cc(OC)c1OC  inhibition (binding; 10 µM): 0%
COc1ncccc1-c1cnn2ccc(N3CCN(C(=O)OC(C)C)CC3)nc12  remaining binding (binding, competition with immobilised ligand; 1 µM): 98%
CC(C)(C)c1cc(C=C(C#N)C#N)cc(Br)c1O  remaining activity (enzyme activity, inhibitor; 0.5 µM): 97.7%
Cn1cncc1[C@@](O)(COc1ccc(C#N)cc1-c1ccc(OC(F)(F)F)cc1)c1ccc(C#N)cc1  remaining binding (cell-free assay, competition with immobilised ligand; 1 µM): 78%
Cn1cc(-c2cccc(N3CCc4c(sc5c4CC(C)(C)C5)C3=O)c2CO)cc(Nc2ccncn2)c1=O  inhibition (enzyme activity, inhibitor; 1 µM): 2%
Nc1ncc(-c2nc(N3CCOCC3)nc(N3CCOCC3)n2)c(C(F)F)n1  remaining binding (binding, competition with immobilised ligand; 10 µM): 100%
C#Cc1n[nH]c2c(-c3cn(C(C)c4ccccn4)c(=O)[nH]c3=O)cc(F)cc12 (centres unmarked)  inhibition (enzyme activity, inhibitor; 1 µM): 2%
Cn1cc(-c2cc(F)cc(N3CCn4c(cc5c4CCCC5)C3=O)c2CO)cc(Nc2ccc(N3CCN(C4COC4)CC3)cn2)c1=O  inhibition (enzyme activity, inhibitor; 0.1 µM): 9%
Cc1nn(C)cc1-c1nc2c(N3CCN(Cc4ccc(Cl)cc4)CC3)c(Cl)cnc2[nH]1  remaining binding (binding, competition with immobilised ligand; 1 µM): 100%
O=c1[nH]c2ccccc2n1C1CCN(Cc2ccc(-c3[nH]c4cc5ncnc5cc4nc3-c3ccccc3)cc2)CC1  remaining signal (cell-free assay; 0.5 µM): 96.8%
